Source: PubChem BioAssay
Scp-1 inhibitor: Scp-1 phosphatase inhibitors, primary screen, biochemical, colorimetric, uHTS. Recombinant Scp1, phosphopeptide, malachite green phosphate absorbance. AID 493091, 2011. 0.88% of 340,000 active. Carboxy-terminal domain RNA polymerase II polypeptide A small phosphatase 1 (Homo …. inhibition, % at 20 µM;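 active = inhibition above about 50% at 20 µM, limit read from the data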
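assay system = SCP-1 phosphatase catalytic domain, residues 76-261 | buffer or medium = 50 mM Tris acetate pH 5.5, 0.005% Tween-20, 10 mM MgCl2 | incubation = enzyme reaction 45 min at room temperature, colour 5 min, stabilisation 30 min | signal = Phosphate-binding colour reagent, absorbance read at 630 nm | measure = % inhibition at 20 µM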
DNMT1 inh: human DNMT1 methyltransferase inhibitors, primary screen, biochemical, molecular beacon, fluorescence, HinP1I cleavage, uHTS | DNA (cytosine-5)-methyltransferase 1 (Homo sapiens), P26358 | inhibition (reported as % activation of signal), % at 10 µM | 0.83% of 360,000 active | AID 588458, 2011; in the data active = inhibition above about 50%
STEP block: STEP phosphatase inhibitors, primary screen, biochemical, fluorescence intensity, uHTS; Tyrosine-protein phosphatase non-receptor type 5 (Homo sapiens), P54829; recombinant STEP, OMFP fluorogenic substrate; inhibition, % at 20 µM; 0.25% of 360,000 active; AID 588621, 2011;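 active = inhibition at 20 µM, scaled per plate between control wells, above about 37%, limit read from the data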
Target sequence (P54829 whole entry, looked up): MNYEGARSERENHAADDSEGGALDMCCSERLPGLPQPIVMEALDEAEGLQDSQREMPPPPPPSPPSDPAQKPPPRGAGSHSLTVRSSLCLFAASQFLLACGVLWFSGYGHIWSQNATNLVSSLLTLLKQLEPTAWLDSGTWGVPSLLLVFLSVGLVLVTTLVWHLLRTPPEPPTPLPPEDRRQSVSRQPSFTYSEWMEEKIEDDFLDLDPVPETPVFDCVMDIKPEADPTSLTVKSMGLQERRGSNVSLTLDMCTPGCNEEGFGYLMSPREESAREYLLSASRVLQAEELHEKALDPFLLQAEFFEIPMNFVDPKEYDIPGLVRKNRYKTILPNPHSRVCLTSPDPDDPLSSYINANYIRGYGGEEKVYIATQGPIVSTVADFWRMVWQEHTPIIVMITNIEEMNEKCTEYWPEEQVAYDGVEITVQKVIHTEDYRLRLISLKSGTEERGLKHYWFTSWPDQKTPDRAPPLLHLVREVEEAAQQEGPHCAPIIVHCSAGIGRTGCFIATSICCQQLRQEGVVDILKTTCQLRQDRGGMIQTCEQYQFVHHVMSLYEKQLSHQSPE
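System: isolated STEP enzyme; schedule: 20 min enzyme reaction at room temperature, protected from light; medium: Bis-Tris buffer pH 6.0, 2.5 mM DTT, 0.005% Tween 20; signal: fluorescence, 480/540 nm; dosing: single compound dose of 20 µM, 1% DMSO final; also added: OMFP substrate, 25 µM final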
LMPTP inh: LMPTP phosphatase inhibitors, primary screen, biochemical, fluorescence intensity, uHTS | Low molecular weight phosphotyrosine protein phosphatase (Homo sapiens), P24666 | recombinant LMPTP-A, OMFP fluorogenic substrate | inhibition, % at 20 µM | 0.22% of 360,000 active | AID 651560, 2012;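 active = compounds that cut the enzyme signal by at least half of the control window in the single-dose screen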
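material = LMPTP-A | quantity = 0.625 nM enzyme | reagent = OMFP substrate, 400 µM final | buffer or medium = Bis-Tris pH 6.0, DTT, detergent | detection = endpoint fluorescence intensity from OMFP dephosphorylation | dosing = single 20 µM dose | read-out basis = % inhibition relative to no-enzyme and uninhibited control wells | control set = no-enzyme and uninhibited controls | timing = 50 min at room temperature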
SUMO1 PPI mod: modulators of SUMO1 protein-protein interactions, primary screen, biochemical, uHTS; Small ubiquitin-related modifier 1 (Homo sapiens), P63165; SUMO1 binding to a labelled peptide, TR-FRET, 1 h; inhibition, % at 20 µM; 0.33% of 360,000 active; AID 602429, 2012; in the data active = inhibition above about 37%
A number is an active result; n = inactive; x = not tested or not shown; + = active, no number. Rows were chosen to be rich in hits. Some 1.7% of all compounds tested hit in one or more screens of this group.

SMILES	Scp-1 inhibitor	DNMT1 inh	STEP block	LMPTP inh	SUMO1 PPI mod
Cc1cccc(C)c1NC(=O)CSCC(=O)O	n	n	n	n	n
CCOC(=O)c1sc(NC(=O)C2CC(=O)N(c3ccccc3OC)C2)nc1C (centres undefined)	n	n	n	n	n
CC1C(=O)N(Cc2cn(Cc3ccco3)nn2)CCS(=O)(=O)N1Cc1ccc(-c2cccnc2)cc1 (centres undefined)	x	n	n	54	n
Cc1cc(C)n(Cc2ccc(C(=O)N/N=C/c3ccc(-c4ccc([N+](=O)[O-])cc4)o3)o2)n1	102	98	99	97	104
Cn1c(=O)c(NC2CCCCC2)c2c3c(cccc31)C(=O)c1ccccc1-2	n	n	n	n	n
CN1CCN(C2=CC3=CC(=C(C#N)C#N)CCC3CC2)CC1 (centres undefined)	n	+	n	n	n
COc1ccccc1CNc1nc(NCc2cnc(C)cn2)c2sccc2n1	x	n	n	80	n
CN(c1c[nH]c(=O)[nH]c1=O)C1CCCCC1	n	n	n	n	n
CCN1CCN(CCCNC(=O)c2ccc(CS(=O)c3ccc(Br)cc3)o2)CC1 (centres undefined)	n	n	n	n	n
Nc1nnc(SCCCC(=O)c2ccc(Br)cc2)s1	n	n	n	n	43
CCN(CC)c1ccc(/C=C(/C#N)c2nc3ccc(C)cc3[nH]2)c(OC(C)C)c1	n	53	n	n	n
COC(=O)CN(C)C(=O)c1ccc(OC2CCN(S(=O)(=O)N(C)C)CC2)cc1	n	n	n	n	n
COc1cc(N)ccc1Nc1c2ccccc2nc2ccccc12	x	n	n	87.3	n
CC(=O)NC(NC(C)=O)c1ccc(N(C)C)cc1	52	n	n	n	n
CCCCN1CC(COCc2ccccc2)Oc2cccc(Oc3ccc(C)cc3)c2S1(=O)=O (centres undefined)	n	n	n	n	n
CNc1ccc(-c2cccc(C#N)c2)cn1	x	n	n	n	n
CC(=O)NCCc1c[nH]c2ccc(OCc3ccccc3)cc12	n	n	n	n	n
COc1cccc(C(NC(C)=O)c2nc(-c3ccoc3)cs2)c1 (centres undefined)	x	n	n	n	n
Cc1oc(-c2cc(F)ccc2F)nc1CN1CCN(c2cnccn2)CC1	n	n	n	n	44
COCCNc1nc(NCc2ccc(C)cc2C)c2sccc2n1	x	n	n	59	n
CCCCn1c(NC(=O)c2ccco2)c(S(=O)(=O)c2ccc(C)cc2)c2nc3ccccc3nc21	n	n	n	n	41.6
COc1ccc(Nc2ncnc3c2c(C)c(C)n3CCO)cc1	n	n	n	n	n
Nc1ccc(C(=O)Nc2nc3ccccc3s2)cc1	60	n	n	n	n
COCCNc1nc(NCc2cccc(OC)c2OC)c2sccc2n1	x	n	n	62	n
COc1ccc(NS(=O)(=O)c2cccc(C(=O)NN=Cc3ccc(O)c(OC)c3)c2)cc1	n	n	n	n	63
SMILES	Scp-1 inhibitor	DNMT1 inh	STEP block	LMPTP inh	SUMO1 PPI mod
Cc1ccc(C(=O)Nc2ccc3nc(C)sc3c2)s1	n	n	n	n	n
CCOc1ccc(C2/C(=C(/O)c3ccc4c(c3)CC(C)O4)C(=O)C(=O)N2CCCn2ccnc2)cc1OCC (centres undefined)	n	n	n	n	n
COCCn1c(SCc2nc3ccccc3c(=O)[nH]2)nc2ccccc2c1=O	n	n	n	n	n
NC(=S)n1[nH]c(-c2ccc([N+](=O)[O-])cc2)c(N=Nc2ccc(Cl)cc2)c1=O	n	107	n	n	87
Cc1nn(CCc2nn[nH]n2)c2nc(C(F)(F)F)cc(C(F)(F)F)c12	n	n	n	n	n
O=C1C=C(NCc2ccccc2)c2ccccc2C1=O	n	84	n	n	44
C[C@H]1CN=C(N(C)C)N1CC1CCC(C(C)(C)C)CC1 (some centres undefined)	n	n	n	n	n
